Assay results published in ChEMBL document CHEMBL4396869, “Design and Synthesis of Selective Phosphodiesterase 4D (PDE4D) Allosteric Inhibitors for the Treatment of Fragile X Syndrome and Other Brain Disorders” (J Med Chem, 2019).
Activity calls are given as the source filed them. The rule behind the calls is not given here.

Tests used:
[1] = system: Mus musculus; experiment: Memory enhancement effect in ICR mouse assessed as improvement in novel object discrimination at 0.3 to 30 mg/kg, po administered via gavage measured for 5 mins by open field test; type: functional, organism-based
In short: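 Male ICR mice (25–30 g), dosed by oral gavage in 5% DMSO, 5% Solutol in PBS. Three phases in an open field box: 10 min habituation on day 1, 5 min training with identical objects on day 2, 5 min test with familiar and novel objects on day 3 (24 h delay). Exploration times recorded; discrimination index d2 = (b − a)/(a + b).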

[2] = Stability in dog liver microsomes assessed as parent compound remaining at 1 uM measured after 30 mins by LC-MS/MS analysis; type: ADME, Canis lupus familiaris, Microsome; details: read-out: Stability
In short: (§1)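 Liver microsome stability run by a contract lab using standard protocols. Parent compound remaining measured after 30 min incubation.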

[3] = Stability in mouse liver microsomes assessed as parent compound remaining at 1 uM measured after 30 mins by LC-MS/MS analysis; type: ADME, Microsome; details: read-out: Stability; in short: as §1
[4] = Stability in rat liver microsomes assessed as parent compound remaining at 1 uM measured after 30 mins by LC-MS/MS analysis; type: ADME, Microsome; details: read-out: Stability; in short: as §1
[5] = biological target: 3',5'-cyclic-AMP phosphodiesterase 4D (Homo sapiens, UniProt Q08499); experiment: Inhibition of recombinant human His6-tagged PDE4D2 expressed in baculovirus infected Sf9 insect cells using cAMP as substrate preincubated for 5 to 10 mins followed by substrate addition and measured for 10 mins by yeast myokinase/pyruvate kinase/lactate dehydrogenase-coupled fluorescence assay relative to control; details: sf9, 10 min
[6] = biological target: Voltage-gated inwardly rectifying potassium channel KCNH2 (Homo sapiens, UniProt Q12809); experiment: Inhibition of human ERG
[7] = Oral bioavailability in C57Bl6 mouse; type: ADME, organism-based; details: in vivo
[8] = Ratio of drug level in C57Bl6 mouse brain to plasma; type: ADME
[9] = Toxicity in rat assessed as effect on CNS up to 60 mg/kg, po; type: organism-based; details: in vivo
[10] = Toxicity in rat assessed as pulmonary effect up to 60 mg/kg, po; type: organism-based; details: in vivo
[11] = Toxicity in rat assessed as weight loss at 100 mg/kg, po; type: organism-based; details: in vivo
[12] = Toxicity in dog assessed as tremor at 100 mg/kg, po; type: organism-based, Canis lupus familiaris; details: in vivo
[13] = Toxicity in dog assessed as weight loss at 100 mg/kg, po; type: organism-based, Canis lupus familiaris; details: in vivo
[14] = biological target: 3',5'-cyclic-AMP phosphodiesterase 4B (Homo sapiens, UniProt Q07343); experiment: Inhibition of recombinant N-terminal GST-tagged full length human PDE4B1 expressed in baculovirus infected Sf9 cells using FAM-cAMP as substrate incubated for 60 mins by fluorescence assay; details: sf9, 1 h
[15] = biological target: Dual specificity calcium/calmodulin-dependent 3',5'-cyclic nucleotide phosphodiesterase 1B (Homo sapiens, UniProt Q01064); experiment: Inhibition of recombinant human full length N-terminal GST-tagged PDE1B expressed in baculovirus infected Sf9 insect cells using FAM-cAMP as substrate measured after 1 hr by fluorescence assay; details: sf9, 1 h
[16] = biological target: cGMP-dependent 3',5'-cyclic phosphodiesterase (Homo sapiens, UniProt O00408); experiment: Inhibition of recombinant human full length N-terminal thrombin cleavage site-fused/GST-tagged PDE2A expressed in baculovirus infected Sf9 insect cells using FAM-cAMP as substrate measured after 60 mins by fluorescence assay; details: sf9, 1 h
[17] = Inhibition of recombinant N-terminal GST-tagged full length human PDE4A1A expressed in baculovirus infected Sf9 cells using FAM-cAMP as substrate incubated for 60 mins by fluorescence assay; details: sf9, 1 h
[18] = biological target: 3',5'-cyclic-AMP phosphodiesterase 4C (Homo sapiens, UniProt Q08493); experiment: Inhibition of recombinant human full length N-terminal GST-tagged PDE4C1 expressed in baculovirus infected Sf9 cells using FAM-cAMP as substrate incubated for 60 mins by fluorescence assay; details: sf9, 1 h
[19] = biological target: cGMP-specific 3',5'-cyclic phosphodiesterase (Homo sapiens, UniProt O76074); experiment: Inhibition of recombinant human N-terminal GST-tagged PDE5A1 expressed in baculovirus infected Sf9 cells using FAM-cGMP as substrate incubated for 60 mins by fluorescence assay; details: sf9, 1 h
[20] = biological target: Cone cGMP-specific 3',5'-cyclic phosphodiesterase subunit alpha' (Homo sapiens, UniProt P51160); experiment: Inhibition of recombinant human N-terminal GST-tagged PDE6C expressed in baculovirus infected Sf9 cells using FAM-cGMP as substrate incubated for 60 mins by fluorescence assay; details: sf9, 1 h
[21] = biological target: High affinity 3',5'-cyclic-AMP phosphodiesterase 7A (Homo sapiens, UniProt Q13946); experiment: Inhibition of recombinant human N-terminal GST-tagged PDE7A2 (122 to end residues) expressed in baculovirus infected Sf9 cells using FAM-cAMP as substrate incubated for 60 mins by fluorescence assay; details: sf9, 1 h
[22] = biological target: 3',5'-cyclic-AMP phosphodiesterase 7B (Homo sapiens, UniProt Q9NP56); experiment: Inhibition of recombinant human N-terminal GST-tagged/C-terminal His-tagged PDE7B (109 to end residues) expressed in baculovirus infected Sf9 cells using FAM-cAMP as substrate incubated for 60 mins by fluorescence assay; details: sf9, 1 h
[23] = biological target: High affinity cAMP-specific and IBMX-insensitive 3',5'-cyclic phosphodiesterase 8A (Homo sapiens, UniProt O60658); experiment: Inhibition of recombinant human full length N-terminal GST-tagged PDE8A1 expressed in baculovirus infected Sf9 cells using FAM-cAMP as substrate incubated for 60 mins by fluorescence assay; details: sf9, 1 h
[24] = biological target: High affinity cGMP-specific 3',5'-cyclic phosphodiesterase 9A (Homo sapiens, UniProt O76083); experiment: Inhibition of recombinant human full length N-terminal GST-tagged PDE9A2 expressed in baculovirus infected Sf9 cells using FAM-cGMP as substrate incubated for 60 mins by fluorescence assay; details: sf9, 1 h
[25] = biological target: cAMP and cAMP-inhibited cGMP 3',5'-cyclic phosphodiesterase 10A (Homo sapiens, UniProt Q9Y233); experiment: Inhibition of recombinant human full length N-terminal GST-tagged PDE10A2 expressed in baculovirus infected Sf9 cells using FAM-cAMP as substrate incubated for 60 mins by fluorescence assay; details: sf9, 1 h
[26] = biological target: Dual 3',5'-cyclic-AMP and -GMP phosphodiesterase 11A (Homo sapiens, UniProt Q9HCR9); experiment: Inhibition of recombinant human full length N-terminal GST-tagged PDE11A expressed in baculovirus infected Sf9 cells using FAM-cAMP as substrate incubated for 60 mins by fluorescence assay; details: sf9, 1 h

3',5'-cyclic-AMP phosphodiesterase 4D, sequence (Q08499 whole entry): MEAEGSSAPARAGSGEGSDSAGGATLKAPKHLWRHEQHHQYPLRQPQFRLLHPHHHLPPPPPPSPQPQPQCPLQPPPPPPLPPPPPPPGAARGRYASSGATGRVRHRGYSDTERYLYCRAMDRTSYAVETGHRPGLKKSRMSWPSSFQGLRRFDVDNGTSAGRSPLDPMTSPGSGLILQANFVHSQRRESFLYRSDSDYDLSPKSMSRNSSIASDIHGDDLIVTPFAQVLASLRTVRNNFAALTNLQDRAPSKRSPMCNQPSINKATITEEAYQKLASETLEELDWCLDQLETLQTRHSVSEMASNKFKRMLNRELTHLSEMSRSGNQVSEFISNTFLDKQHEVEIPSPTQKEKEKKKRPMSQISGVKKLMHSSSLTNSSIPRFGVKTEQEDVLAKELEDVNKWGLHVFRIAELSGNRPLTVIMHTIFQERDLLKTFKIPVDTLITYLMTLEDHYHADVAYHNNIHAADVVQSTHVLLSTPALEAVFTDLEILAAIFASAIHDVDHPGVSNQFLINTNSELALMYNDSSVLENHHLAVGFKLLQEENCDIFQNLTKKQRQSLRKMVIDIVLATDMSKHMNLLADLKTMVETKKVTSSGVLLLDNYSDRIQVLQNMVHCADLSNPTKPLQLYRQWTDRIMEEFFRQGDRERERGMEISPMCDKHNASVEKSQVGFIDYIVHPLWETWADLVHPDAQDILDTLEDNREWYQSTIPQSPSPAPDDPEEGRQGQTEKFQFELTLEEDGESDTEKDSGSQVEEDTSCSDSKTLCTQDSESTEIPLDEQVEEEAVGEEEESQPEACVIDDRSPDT
Voltage-gated inwardly rectifying potassium channel KCNH2, sequence (Q12809 whole entry): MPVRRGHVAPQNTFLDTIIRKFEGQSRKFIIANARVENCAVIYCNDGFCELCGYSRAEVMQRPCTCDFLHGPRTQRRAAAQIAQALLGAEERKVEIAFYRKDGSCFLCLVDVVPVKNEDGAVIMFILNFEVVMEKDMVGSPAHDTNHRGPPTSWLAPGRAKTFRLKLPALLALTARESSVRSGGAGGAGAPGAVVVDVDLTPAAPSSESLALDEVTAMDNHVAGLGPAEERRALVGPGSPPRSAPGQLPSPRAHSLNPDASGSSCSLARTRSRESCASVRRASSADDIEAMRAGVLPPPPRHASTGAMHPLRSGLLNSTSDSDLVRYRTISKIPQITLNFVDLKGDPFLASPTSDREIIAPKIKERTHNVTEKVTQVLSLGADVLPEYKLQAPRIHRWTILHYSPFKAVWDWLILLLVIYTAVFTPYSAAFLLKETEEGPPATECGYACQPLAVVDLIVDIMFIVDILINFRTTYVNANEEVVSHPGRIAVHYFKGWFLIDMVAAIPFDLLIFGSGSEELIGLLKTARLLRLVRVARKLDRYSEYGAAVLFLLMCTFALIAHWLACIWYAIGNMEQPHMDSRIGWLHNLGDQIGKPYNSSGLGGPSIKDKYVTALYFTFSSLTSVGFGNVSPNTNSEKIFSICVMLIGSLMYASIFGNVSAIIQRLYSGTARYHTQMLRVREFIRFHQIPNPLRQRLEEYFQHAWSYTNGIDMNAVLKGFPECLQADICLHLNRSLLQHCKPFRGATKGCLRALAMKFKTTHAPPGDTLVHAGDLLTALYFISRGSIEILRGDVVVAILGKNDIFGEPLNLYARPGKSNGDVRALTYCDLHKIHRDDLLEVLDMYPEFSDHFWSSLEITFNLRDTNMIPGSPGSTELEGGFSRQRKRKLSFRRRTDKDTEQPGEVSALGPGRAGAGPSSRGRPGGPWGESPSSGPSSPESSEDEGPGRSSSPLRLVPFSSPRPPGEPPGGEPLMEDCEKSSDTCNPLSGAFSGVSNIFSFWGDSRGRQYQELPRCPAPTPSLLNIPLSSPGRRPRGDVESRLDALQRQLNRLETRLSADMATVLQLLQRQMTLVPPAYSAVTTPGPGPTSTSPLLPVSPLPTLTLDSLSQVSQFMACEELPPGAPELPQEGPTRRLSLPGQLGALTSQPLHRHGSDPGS
3',5'-cyclic-AMP phosphodiesterase 4C, sequence (Q08493 whole entry): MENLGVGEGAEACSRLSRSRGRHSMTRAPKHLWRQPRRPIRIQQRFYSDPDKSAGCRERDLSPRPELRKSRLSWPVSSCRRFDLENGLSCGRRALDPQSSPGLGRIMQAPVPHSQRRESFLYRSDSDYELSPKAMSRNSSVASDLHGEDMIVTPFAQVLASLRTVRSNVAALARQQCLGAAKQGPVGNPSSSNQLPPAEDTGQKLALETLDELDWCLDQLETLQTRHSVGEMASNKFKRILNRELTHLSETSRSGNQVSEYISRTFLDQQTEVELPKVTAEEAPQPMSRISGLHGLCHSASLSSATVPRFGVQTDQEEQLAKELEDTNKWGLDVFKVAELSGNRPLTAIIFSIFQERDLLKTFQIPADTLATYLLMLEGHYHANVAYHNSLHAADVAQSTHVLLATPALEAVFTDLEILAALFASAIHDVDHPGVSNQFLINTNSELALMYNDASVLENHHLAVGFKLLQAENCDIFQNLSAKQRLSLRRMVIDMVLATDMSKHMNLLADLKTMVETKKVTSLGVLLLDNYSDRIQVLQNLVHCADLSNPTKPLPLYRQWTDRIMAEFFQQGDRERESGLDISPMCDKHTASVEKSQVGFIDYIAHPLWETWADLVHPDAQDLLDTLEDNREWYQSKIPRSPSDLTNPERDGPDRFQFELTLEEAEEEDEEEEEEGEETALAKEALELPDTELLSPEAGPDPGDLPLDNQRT
High affinity cAMP-specific and IBMX-insensitive 3',5'-cyclic phosphodiesterase 8A, sequence (O60658 whole entry): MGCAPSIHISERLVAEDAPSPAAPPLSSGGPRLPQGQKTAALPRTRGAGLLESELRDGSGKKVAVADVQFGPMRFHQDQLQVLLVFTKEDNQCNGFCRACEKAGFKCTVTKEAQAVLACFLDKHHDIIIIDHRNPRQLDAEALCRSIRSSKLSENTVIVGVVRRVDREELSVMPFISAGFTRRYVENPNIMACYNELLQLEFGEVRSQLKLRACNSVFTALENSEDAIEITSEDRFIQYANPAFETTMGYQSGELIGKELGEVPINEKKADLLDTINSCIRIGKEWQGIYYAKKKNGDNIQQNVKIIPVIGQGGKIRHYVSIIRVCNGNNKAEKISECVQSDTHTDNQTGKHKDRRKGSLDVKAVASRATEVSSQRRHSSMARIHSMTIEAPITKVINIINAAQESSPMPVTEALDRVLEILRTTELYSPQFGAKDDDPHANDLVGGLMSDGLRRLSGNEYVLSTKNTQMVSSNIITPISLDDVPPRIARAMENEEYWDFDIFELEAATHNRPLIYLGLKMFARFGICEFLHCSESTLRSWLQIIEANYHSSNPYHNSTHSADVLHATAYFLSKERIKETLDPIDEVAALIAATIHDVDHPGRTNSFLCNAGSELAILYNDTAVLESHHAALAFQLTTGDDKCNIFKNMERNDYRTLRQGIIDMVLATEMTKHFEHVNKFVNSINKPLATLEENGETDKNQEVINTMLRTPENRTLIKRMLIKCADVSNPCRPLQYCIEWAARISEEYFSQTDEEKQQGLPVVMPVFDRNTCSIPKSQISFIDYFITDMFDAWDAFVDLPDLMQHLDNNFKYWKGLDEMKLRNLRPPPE
Cone cGMP-specific 3',5'-cyclic phosphodiesterase subunit alpha', sequence (P51160 whole entry): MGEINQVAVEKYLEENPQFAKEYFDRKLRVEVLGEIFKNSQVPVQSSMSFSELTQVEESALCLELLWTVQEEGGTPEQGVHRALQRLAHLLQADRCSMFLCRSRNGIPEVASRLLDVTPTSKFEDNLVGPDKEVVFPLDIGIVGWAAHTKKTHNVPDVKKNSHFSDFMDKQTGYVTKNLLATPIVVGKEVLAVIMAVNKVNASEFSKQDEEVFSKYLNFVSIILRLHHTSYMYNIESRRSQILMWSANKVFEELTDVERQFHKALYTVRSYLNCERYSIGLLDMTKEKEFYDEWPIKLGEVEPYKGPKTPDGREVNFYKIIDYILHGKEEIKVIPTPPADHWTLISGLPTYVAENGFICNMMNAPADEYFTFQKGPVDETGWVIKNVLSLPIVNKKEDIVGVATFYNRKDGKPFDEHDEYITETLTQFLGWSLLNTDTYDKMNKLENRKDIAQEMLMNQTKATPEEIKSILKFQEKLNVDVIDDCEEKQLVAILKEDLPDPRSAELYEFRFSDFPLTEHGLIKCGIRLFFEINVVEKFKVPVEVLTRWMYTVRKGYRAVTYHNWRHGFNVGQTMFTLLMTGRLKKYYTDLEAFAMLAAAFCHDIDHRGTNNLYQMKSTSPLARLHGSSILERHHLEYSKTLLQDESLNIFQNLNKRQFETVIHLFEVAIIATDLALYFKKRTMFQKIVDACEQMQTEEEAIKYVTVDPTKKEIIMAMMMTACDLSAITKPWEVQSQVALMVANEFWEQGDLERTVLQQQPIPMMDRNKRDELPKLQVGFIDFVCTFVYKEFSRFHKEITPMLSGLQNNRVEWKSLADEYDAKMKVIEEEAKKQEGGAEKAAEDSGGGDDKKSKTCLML
Dual specificity calcium/calmodulin-dependent 3',5'-cyclic nucleotide phosphodiesterase 1B, sequence (Q01064 whole entry, the tested form may be a part): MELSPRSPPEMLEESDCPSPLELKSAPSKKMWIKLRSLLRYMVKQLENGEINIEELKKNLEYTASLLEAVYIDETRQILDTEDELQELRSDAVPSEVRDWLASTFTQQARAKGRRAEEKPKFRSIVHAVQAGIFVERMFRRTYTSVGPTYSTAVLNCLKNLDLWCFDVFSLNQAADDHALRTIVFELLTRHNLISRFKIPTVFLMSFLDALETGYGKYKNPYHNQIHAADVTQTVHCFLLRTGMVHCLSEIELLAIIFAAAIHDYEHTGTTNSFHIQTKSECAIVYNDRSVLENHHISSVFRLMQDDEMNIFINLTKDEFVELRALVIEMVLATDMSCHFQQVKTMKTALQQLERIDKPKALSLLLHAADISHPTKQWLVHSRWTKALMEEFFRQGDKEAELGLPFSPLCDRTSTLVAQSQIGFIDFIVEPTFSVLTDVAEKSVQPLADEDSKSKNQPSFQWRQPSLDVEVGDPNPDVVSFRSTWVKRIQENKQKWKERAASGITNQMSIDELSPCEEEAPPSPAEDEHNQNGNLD

O=C(O)Cc1ccc(Cc2cc(-c3cccc(Cl)c3)nc(C(F)(F)F)c2)cc1 [ZATOLMILAST]
Activity [1]: Active
remaining at 0.5 h, 1 µM [2]: 88 to 100%
remaining at 0.5 h, 1 µM [3]: 88 to 100%
remaining at 0.5 h, 1 µM [4]: 88 to 100%
inhibition (INH) [5]: Not Active
IC50 [6]: > 10 µM
F [7]: 82%
BPR [8]: 0.45
Activity [9]: Non-Toxic
Activity [10]: Non-Toxic
Activity [11]: Toxic
Activity [12]: Toxic
Activity [13]: Toxic
inhibition (INH) [14]: Not Active
inhibition (INH) [15]: Not Active
inhibition (INH) [16]: Not Active
inhibition (INH) [17]: Not Active
inhibition (INH) [18]: Not Active
inhibition (INH) [19]: Not Active
inhibition (INH) [20]: Not Active
inhibition (INH) [21]: Not Active
inhibition (INH) [22]: Not Active
inhibition (INH) [23]: Not Active
inhibition (INH) [24]: Not Active
inhibition (INH) [25]: Not Active
inhibition (INH) [26]: Not Active
